ChEMBL document CHEMBL3286182, “4-aminoquinolone piperidine amides: noncovalent inhibitors of DprE1 with long residence time and potent antimycobacterial activity” (J Med Chem, 2014)
pIC50: −log10 of the molar value. ≈ marks a conversion by molar mass, not a printed value.

Key:
[1] = test system: Mycobacterium tuberculosis; test: Antimycobacterial activity against Mycobacterium tuberculosis over expressing InhA after 5 days by standard microdilution method; assay type: functional; conditions: 120 h
[2] = test system: Mycobacterium tuberculosis; test: Antimycobacterial activity against Mycobacterium tuberculosis H37Rv after 5 days by standard microdilution method; assay type: functional; conditions: 120 h
[3] = test system: Mycobacterium tuberculosis; test: Antimycobacterial activity against Mycobacterium tuberculosis over expressing DprE1 after 5 days by standard microdilution method; assay type: functional; conditions: 120 h
[4] = test system: Mycobacterium tuberculosis; test: Antimycobacterial activity against Mycobacterium tuberculosis over expressing PimA after 5 days by standard microdilution method; assay type: functional; conditions: 120 h
[5] = test system: Mycobacterium tuberculosis; test: Antimycobacterial activity against Mycobacterium tuberculosis over expressing TopA after 5 days by standard microdilution method; assay type: functional; conditions: 120 h
[6] = Inhibition of Mycobacterium smegmatis recombinant DprE1 using farnesylphosphoryl-beta-D-ribofuranose as substrate assessed as conversion of amplex red to resorufin after 30 mins; parameters: species or system Mycolicibacterium smegmatis
In short: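 Msm DprE1 (thioredoxin-6His fusion of Msm Rv3790) at 75 nM, preincubated 30 min with 10 μM FAD. Buffer: 50 mM glycylglycine pH 8.5, 200 mM potassium glutamate, 0.002% Brij-35, 2% DMSO, 25 °C. Started with 300 μM farnesylphosphoryl-β-D-ribofuranose, 0.01 mg/mL HRP and 50 μM Amplex Red.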

[7] = Cytotoxicity against human A549 cells after 72 hrs by resazurin based fluorescence assay; assay type: cell-based; conditions: read-out: MIC
In short: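 Cytotoxicity read as MMIC, the MIC on the A549 cell line.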

[8] = Intrinsic clearance in human liver microsomes at 1 uM up to 30 mins by LC-MS/MS analysis; assay type: ADME; conditions: read-out: CLH
[9] = Intrinsic clearance in rat cryopreserved hepatocytes assessed per 10^6 cells at 1 uM up to 120 mins by LC-MS/MS analysis; assay type: ADME, cell-based, Hepatocyte; conditions: read-out: CLH
Cytochrome P450 2C9 = Cytochrome P450 2C9 (Homo sapiens, UniProt P11712); test: Inhibition of CYP2C9 (unknown origin); assay type: ADME
In short: (§1)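 CYP inhibition IC50 measured on isoforms CYP3A4, CYP2D6, CYP2C9, CYP2C19 and CYP1A2.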

Adenosine receptor A1 = target: T1, Adenosine receptor A1 (Homo sapiens, UniProt P30542); test: Inhibition of adenosine A1 receptor (unknown origin)
T1 sequence (P30542 whole entry): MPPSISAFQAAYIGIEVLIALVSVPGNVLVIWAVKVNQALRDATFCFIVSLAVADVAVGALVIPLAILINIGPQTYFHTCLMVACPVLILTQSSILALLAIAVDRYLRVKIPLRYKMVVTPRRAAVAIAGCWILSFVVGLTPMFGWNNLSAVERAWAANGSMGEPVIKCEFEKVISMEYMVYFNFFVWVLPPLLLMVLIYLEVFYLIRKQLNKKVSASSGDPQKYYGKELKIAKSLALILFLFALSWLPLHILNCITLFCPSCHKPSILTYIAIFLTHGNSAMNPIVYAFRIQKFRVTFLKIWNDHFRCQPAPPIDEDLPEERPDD
In short: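 Secondary pharmacology panel of binding, enzyme and functional assays covering 24 molecular targets. Activity recorded as a defined Ki/IC50/EC50.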

[10] = Solubility of the compound in 0.1 M phosphate buffer at pH 7.4 after 24 hrs by UV and MS analysis; assay type: physicochemical
Cytochrome P450 2D6 = Cytochrome P450 2D6 (Homo sapiens, UniProt P10635); test: Inhibition of CYP2D6 (unknown origin); assay type: ADME; in short: as §1
Cytochrome P450 1A2 = target: T2, Cytochrome P450 1A2 (Homo sapiens, UniProt P05177); test: Inhibition of CYP1A2 (unknown origin); assay type: ADME; in short: as §1
T2 sequence (P05177 whole entry): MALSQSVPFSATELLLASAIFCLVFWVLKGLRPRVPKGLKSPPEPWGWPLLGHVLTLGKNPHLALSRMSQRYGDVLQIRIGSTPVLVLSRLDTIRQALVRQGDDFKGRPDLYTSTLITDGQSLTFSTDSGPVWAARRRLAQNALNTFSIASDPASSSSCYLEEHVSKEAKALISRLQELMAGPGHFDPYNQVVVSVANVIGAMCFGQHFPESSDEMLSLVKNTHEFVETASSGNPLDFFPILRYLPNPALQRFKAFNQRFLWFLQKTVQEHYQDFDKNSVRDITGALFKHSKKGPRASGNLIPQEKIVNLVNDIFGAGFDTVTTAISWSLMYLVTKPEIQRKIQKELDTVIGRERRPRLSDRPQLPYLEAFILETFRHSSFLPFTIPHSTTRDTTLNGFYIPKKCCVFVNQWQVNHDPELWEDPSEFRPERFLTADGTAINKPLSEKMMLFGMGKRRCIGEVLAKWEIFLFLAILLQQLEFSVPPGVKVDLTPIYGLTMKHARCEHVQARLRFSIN

[11] = Fraction unbound in human plasma at 20 uM after 18 hrs by equilibrium dialysis method; assay type: ADME, cell-free
[12] = Permeability of the compound from apical to basolateral side in human Caco2 cells; assay type: ADME, cell-based; conditions: Caco-2, read-out: permeability
Cytochrome P450 3A4 = Cytochrome P450 3A4 (Homo sapiens, UniProt P08684); test: Inhibition of CYP3A4 (unknown origin); assay type: ADME; in short: as §1
[13] = Permeability of the compound from basolateral to apical side in human Caco2 cells; assay type: ADME, cell-based; conditions: Caco-2, read-out: permeability
Cytochrome P450 2C19 = Cytochrome P450 2C19 (Homo sapiens, UniProt P33261); test: Inhibition of CYP2C19 (unknown origin); assay type: ADME; in short: as §1
[14] = target: Voltage-gated inwardly rectifying potassium channel KCNH2 (Homo sapiens, UniProt Q12809); test: Inhibition of human ERG by medium-throughput electrophysiology
[15] = Octanol-water partition coefficient, log D of the compound by shake-flask method; assay type: physicochemical

Chain of Cytochrome P450 3A4 (P08684 whole entry): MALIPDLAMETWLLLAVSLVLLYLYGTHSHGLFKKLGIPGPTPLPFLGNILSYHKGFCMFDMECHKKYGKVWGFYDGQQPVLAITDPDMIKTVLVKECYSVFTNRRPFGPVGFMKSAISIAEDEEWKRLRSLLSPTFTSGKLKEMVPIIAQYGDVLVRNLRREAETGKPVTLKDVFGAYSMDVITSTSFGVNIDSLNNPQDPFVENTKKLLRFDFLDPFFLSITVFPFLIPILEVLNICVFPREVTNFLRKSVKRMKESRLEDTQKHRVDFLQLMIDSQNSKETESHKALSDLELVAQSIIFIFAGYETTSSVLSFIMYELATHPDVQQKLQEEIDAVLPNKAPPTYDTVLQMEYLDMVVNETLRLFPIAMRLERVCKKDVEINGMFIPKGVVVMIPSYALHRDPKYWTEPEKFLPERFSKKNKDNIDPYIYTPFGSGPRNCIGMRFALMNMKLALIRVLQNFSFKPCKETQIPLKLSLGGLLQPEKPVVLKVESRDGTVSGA
Chain of Cytochrome P450 2C19 (P33261 whole entry): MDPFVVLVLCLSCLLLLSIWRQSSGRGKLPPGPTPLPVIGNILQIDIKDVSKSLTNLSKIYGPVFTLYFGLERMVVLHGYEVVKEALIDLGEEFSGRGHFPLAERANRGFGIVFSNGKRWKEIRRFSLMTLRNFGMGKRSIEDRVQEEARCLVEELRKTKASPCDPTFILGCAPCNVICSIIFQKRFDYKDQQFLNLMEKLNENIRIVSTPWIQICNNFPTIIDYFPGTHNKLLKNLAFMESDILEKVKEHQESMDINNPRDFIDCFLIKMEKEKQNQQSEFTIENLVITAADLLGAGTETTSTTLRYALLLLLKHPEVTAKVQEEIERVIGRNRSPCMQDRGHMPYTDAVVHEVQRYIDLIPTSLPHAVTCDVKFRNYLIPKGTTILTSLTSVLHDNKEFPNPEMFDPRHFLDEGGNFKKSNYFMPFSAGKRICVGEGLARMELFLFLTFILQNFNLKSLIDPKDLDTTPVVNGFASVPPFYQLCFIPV
Chain of Cytochrome P450 2C9 (P11712 whole entry, canonical isoform): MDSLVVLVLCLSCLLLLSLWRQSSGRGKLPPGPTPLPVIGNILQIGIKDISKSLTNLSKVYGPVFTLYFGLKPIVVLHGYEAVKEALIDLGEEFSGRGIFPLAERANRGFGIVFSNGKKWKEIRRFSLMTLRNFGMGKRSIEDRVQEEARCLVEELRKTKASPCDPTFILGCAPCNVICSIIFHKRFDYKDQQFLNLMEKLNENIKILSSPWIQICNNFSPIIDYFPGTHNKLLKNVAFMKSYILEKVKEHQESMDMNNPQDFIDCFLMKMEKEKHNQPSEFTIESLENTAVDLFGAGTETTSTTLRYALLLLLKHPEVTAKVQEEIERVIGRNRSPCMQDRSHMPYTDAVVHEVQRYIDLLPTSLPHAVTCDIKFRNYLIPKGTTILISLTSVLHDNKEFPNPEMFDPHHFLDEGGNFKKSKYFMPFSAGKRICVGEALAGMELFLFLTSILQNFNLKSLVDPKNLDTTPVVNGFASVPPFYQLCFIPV
Chain of Cytochrome P450 2D6 (P10635 whole entry): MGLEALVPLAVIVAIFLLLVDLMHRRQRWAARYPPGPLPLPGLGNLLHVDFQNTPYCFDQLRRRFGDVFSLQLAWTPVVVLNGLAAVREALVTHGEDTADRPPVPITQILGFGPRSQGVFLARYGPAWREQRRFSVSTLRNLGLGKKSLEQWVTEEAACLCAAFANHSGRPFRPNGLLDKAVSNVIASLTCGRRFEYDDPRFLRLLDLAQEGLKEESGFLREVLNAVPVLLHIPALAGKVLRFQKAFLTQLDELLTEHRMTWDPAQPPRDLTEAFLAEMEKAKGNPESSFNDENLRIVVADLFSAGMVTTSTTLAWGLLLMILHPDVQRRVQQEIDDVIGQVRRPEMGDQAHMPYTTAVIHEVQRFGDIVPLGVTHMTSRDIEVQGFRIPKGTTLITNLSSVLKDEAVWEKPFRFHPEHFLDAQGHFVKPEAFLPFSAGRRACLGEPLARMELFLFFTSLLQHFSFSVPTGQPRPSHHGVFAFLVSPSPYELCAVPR
Chain of Voltage-gated inwardly rectifying potassium channel KCNH2 (Q12809 whole entry): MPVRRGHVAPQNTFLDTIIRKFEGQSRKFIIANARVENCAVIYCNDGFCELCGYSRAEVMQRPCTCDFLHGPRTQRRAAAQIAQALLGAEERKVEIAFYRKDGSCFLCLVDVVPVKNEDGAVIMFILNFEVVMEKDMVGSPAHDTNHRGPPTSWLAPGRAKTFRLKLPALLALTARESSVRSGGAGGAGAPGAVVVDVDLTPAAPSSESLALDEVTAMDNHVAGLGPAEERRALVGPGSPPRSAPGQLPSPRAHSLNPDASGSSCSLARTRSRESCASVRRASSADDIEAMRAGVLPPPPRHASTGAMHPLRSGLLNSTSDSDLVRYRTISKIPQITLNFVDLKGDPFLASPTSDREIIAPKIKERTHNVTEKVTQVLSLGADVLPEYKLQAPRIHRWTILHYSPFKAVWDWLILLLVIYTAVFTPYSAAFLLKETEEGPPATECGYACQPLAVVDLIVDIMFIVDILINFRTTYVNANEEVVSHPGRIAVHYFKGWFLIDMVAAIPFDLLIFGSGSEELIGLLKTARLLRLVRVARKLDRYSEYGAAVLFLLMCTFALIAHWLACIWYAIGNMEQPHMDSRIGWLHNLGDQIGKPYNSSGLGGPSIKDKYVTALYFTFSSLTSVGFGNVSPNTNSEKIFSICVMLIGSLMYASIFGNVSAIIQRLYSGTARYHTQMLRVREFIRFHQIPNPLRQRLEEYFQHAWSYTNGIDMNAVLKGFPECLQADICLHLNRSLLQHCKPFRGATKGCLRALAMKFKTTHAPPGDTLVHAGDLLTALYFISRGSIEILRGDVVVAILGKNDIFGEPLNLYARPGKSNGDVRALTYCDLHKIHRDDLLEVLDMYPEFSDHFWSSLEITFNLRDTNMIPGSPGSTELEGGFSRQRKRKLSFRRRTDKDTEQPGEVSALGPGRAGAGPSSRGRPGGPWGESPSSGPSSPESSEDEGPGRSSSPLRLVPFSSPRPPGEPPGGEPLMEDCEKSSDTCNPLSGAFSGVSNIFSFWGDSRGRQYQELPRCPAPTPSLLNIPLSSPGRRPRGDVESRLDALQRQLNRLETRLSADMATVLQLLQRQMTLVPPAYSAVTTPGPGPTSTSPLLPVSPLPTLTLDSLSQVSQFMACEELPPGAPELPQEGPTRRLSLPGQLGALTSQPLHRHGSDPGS

C[C@H]1COC2(CCN(c3nc(=O)c4cc(C(F)(F)F)cc([N+](=O)[O-])c4s3)CC2)O1 [BTZ-043]
MIC [1]: 0.003 µM (≈ 0.00129 µg/mL) | MIC [2]: 0.003 µM (≈ 0.00129 µg/mL) | MIC [3]: 12.5 µM (≈ 5.39 µg/mL) | MIC [4]: 0.003 µM (≈ 0.00129 µg/mL) | MIC [5]: 0.012 µM (≈ 0.00518 µg/mL)

COc1nc2ccc(Br)cc2cc1[C@@H](c1ccccc1)[C@@](O)(CCN(C)C)c1cccc2ccccc12 [BEDAQUILINE]
MIC [1]: 1.6 µM (≈ 0.889 µg/mL) | MIC [2]: 0.78 µM (≈ 0.433 µg/mL) | MIC [3]: 1.6 µM (≈ 0.889 µg/mL) | MIC [4]: 0.8 µM (≈ 0.444 µg/mL) | MIC [5]: 0.8 µM (≈ 0.444 µg/mL)

Cc1onc(C(=O)N2[C@@H]3CC[C@H]2C[C@@H](Nc2cc(=O)n(C)c4cc(F)c(F)cc24)C3)c1C
pIC50 [6]: 7.77 | MCC at 72 h [7]: > 50 µM | microsomal CLint at 1 µM [8]: 107 µL/min/mg | hepatocyte CLint at 1 µM [9]: 56 µL/min/1e6 cells | INH (Cytochrome P450 2C9): > 30 µM | MIC [2]: 0.12 µM (≈ 0.0531 µg/mL) | pIC50 (Adenosine receptor A1): 5.10 | solubility at 24 h [10]: 6 µM (≈ 2.65 µg/mL) | INH (Cytochrome P450 2D6): > 30 µM | INH (Cytochrome P450 1A2): > 30 µM | fraction unbound at 18 h, 20 µM [11]: 0.03 | Papp A→B [12]: 23 ×10⁻⁶ cm/s | INH (Cytochrome P450 3A4): > 30 µM | Papp B→A [13]: 13 ×10⁻⁶ cm/s | INH (Cytochrome P450 2C19): > 30 µM | pIC50 [14]: 4.80 | logD [15]: 2.8

NNC(=O)c1ccncc1 [ISONIAZID]
MIC [1]: > 7.25 µM | MIC [2]: 0.45 µM (≈ 0.0617 µg/mL) | MIC [3]: 0.22 µM (≈ 0.0302 µg/mL) | MIC [4]: 0.22 µM (≈ 0.0302 µg/mL) | MIC [5]: 0.45 µM (≈ 0.0617 µg/mL)

COc1c(N2C[C@@H]3CCCN[C@@H]3C2)c(F)cc2c(=O)c(C(=O)O)cn(C3CC3)c12 [MOXIFLOXACIN]
MIC [1]: 0.16 µM (≈ 0.0642 µg/mL) | MIC [3]: 0.08 µM (≈ 0.0321 µg/mL) | MIC [5]: 0.31 µM (≈ 0.124 µg/mL)

Cn1ncc(C(=O)N2[C@@H]3CC[C@H]2C[C@@H](Nc2n[nH]c4ccc(F)cc24)C3)c1Cl
pIC50 [6]: 6.92 | MCC at 72 h [7]: > 50 µM | microsomal CLint at 1 µM [8]: 4 µL/min/mg | hepatocyte CLint at 1 µM [9]: 9 µL/min/1e6 cells | INH (Cytochrome P450 2C9): > 30 µM | MIC [2]: 6.25 µM (≈ 2.52 µg/mL) | pIC50 (Adenosine receptor A1): 5.10 | solubility at 24 h [10]: > 1000 µM | INH (Cytochrome P450 2D6): > 30 µM | INH (Cytochrome P450 1A2): > 30 µM | fraction unbound at 18 h, 20 µM [11]: 0.08 | Papp A→B [12]: 20 ×10⁻⁶ cm/s | INH (Cytochrome P450 3A4): > 30 µM | Papp B→A [13]: 31 ×10⁻⁶ cm/s | INH (Cytochrome P450 2C19): > 30 µM | pIC50 [14]: < 4.48 | logD [15]: 1.9
